In paper PMC3736319 (Antiviral therapy, 2012):
“Also recorded” adds a separate entry of the source. Read-outs that look alike come from different tables or passages of the source.

Legend:
[1] = Steady-state intracellular carbovir triphosphate; format: in vivo, human (HIV-infected subjects)
[2] = Steady-state plasma pharmacokinetics of abacavir; format: in vivo, human (HIV-infected subjects); settings: for Change in plasma ABC concentrations: in the presence of raltegravir versus ABC alone
[3] = cited from earlier work
[4] = format: in vivo, human (HIV-infected subjects); settings: human, plasma, 400 mg
Procedure, shortened: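 HIV-infected adults on a steady-state nucleoside backbone (600 mg once daily, plus two NRTIs, no tenofovir) were randomized 1:1 to a crossover: boosted protease inhibitor 900/100 mg once daily or integrase inhibitor 400 mg twice daily, 14 days each. On days 15 and 29, after a standardized breakfast, serial plasma was drawn over 24 h (protease inhibitor, booster) or 12 h (integrase inhibitor) and measured by a validated assay. Non-compartmental linear–linear trapezoidal AUC0–24 or AUC0–12.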

[5] = PBMC, ABC 600 mg once daily alone, steady state, n=19
[6] = in the presence of darunavir/ritonavir versus ABC alone
[7] = with darunavir/ritonavir versus ABC alone
[8] = with raltegravir versus ABC alone

Compound: Nc1nc(=O)c2ncn([C@H]3C=C[C@@H](COP(=O)(O)OP(=O)(O)OP(=O)(O)O)C3)c2[nH]1 [CBV-TP, carbovir 5′-triphosphate]
- Intracellular CBV-TP AUC0–24, geometric mean (90% CI) [1, 5]: 4,459 (4,060, 5,802) fmol•h/million cells
- Intracellular CBV-TP Cmax, geometric mean (90% CI) [1, 5]: 329 (298, 450) fmol/million cells
- Intracellular CBV-TP Ctrough, geometric mean (90% CI) [1, 5]: 107 (96, 143) fmol/million cells
- Inter-individual variability in intracellular CBV-TP pharmacokinetic parameters ([1]; during coadministration of ABC and darunavir/ritonavir or raltegravir): > 43%
- Change in intracellular CBV-TP Cmax and AUC0–24 [1, 6]: no other significant change; also recorded: not significantly different
- Decrease in intracellular CBV-TP Ctrough [1, 6]: 32%
- Change in intracellular CBV-TP concentrations ([1]; in the presence of raltegravir versus ABC alone): did not lead to any significant alteration; also recorded: No significant changes
- Decrease in intracellular CBV-TP Ctrough ([1]; in the presence of raltegravir versus ABC alone, not statistically significant): 43%
- Intracellular CBV-TP Ctrough, GMR (90% CI) [1, 7]: 0.68 (0.48, 0.95)
- Intracellular CBV-TP Ctrough, GMR (90% CI) [1, 8]: 0.57 (0.33, 1.00)

Compound: Nc1nc(NC2CC2)c2ncn([C@H]3C=C[C@@H](CO)C3)c2n1 [ABC, abacavir]
- AUC(0-t) ([2]; human, plasma, 600 mg): 13500 ng·h/mL
- Cmax ([2]; human, plasma, 600 mg): 4010 ng/mL
- concentration at 24 h ([2]; human, plasma, 600 mg): 4.3 ng/mL
- Decrease in plasma ABC AUC (exposure) [2, 6]: 27%
- Decrease in plasma ABC Cmax [2, 6]: 22%
- Decrease in plasma ABC Ctrough [2, 6]: 38%
- Change in plasma ABC concentrations [2]: No significant changes
- Change in plasma ABC concentrations ([2]; listed as abacavir): no changes
- Inter-individual variability in ABC Ctrough ([2]; plasma, across study phases): > 87%
- Plasma ABC Ctrough, GMR (90% CI) [2, 7]: 0.62 (0.50, 0.77)
- Plasma ABC Ctrough, GMR (90% CI) [2, 8]: 0.83 (0.62, 1.11)
- Decrease in ABC plasma exposure ([3]; in combination with boosted atazanavir): 17%
- Decrease in ABC plasma exposure ([3]; in combination with boosted lopinavir): 32%
- Decrease in ABC plasma exposure ([3]; in combination with boosted tipranavir): 40%
- Increase in ABC plasma exposure ([3]; with high doses of ethanol): 41%

Compound: Cc1nnc(C(=O)NC(C)(C)c2nc(C(=O)NCc3ccc(F)cc3)c(O)c(=O)n2C)o1 [raltegravir]
- AUC(0-t) [4]: 2410 ng·h/mL
